# Assay results taken from ChEMBL document CHEMBL1240368, “Chloroquine modulates HIV-1-induced plasmacytoid dendritic cell alpha interferon: implication for T-cell activation” (Antimicrob Agents Chemother, 2010).
# Activity calls are given as the source filed them. No cut-off for these calls is given here.
# Columns and labels:
# [1] = biological target: T1, Toll-like receptor (TLR7/TLR9) (Homo sapiens) (UniProt Q9NR96+Q9NYK1); test: Inhibition of TLR7/TLR9-mediated activation of aldrithiol-2-treated HIV1 Ada-stimulated human PBMC assessed as CD86 expressing cells at 100 uM after 20 hrs by flow cytometry; assay type: cell-based; design: scale not given: the % may be the effect or the level left
# Procedure, shortened: (§1)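 PBMC preincubated 1 h ± 100 μM chloroquine, stimulated 20 h with AT-2 HIV-1 Ada or MN (500 ng/ml p24); pDC gated Lin1− CD123+ HLA-DR+; surface CD86 (% cells), CD83 (% cells), or intracellular IRAK-4, IRF-7, IDO after Cytofix/Cytoperm with rabbit antibody plus PE anti-rabbit (MFI) by flow cytometry; microvesicle controls.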
# [2] = biological target: T1, Toll-like receptor (TLR7/TLR9) (Homo sapiens); test: Inhibition of TLR7/TLR9-mediated maturation of aldrithiol-2-treated HIV1 Ada-stimulated human PBMC assessed as CD83 expressing cells at 100 uM after 20 hrs by flow cytometry; assay type: cell-based; design: scale not given: the % may be the effect or the level left; procedure, shortened: as §1
# [3] = biological target: T1, Toll-like receptor (TLR7/TLR9) (Homo sapiens); test: Inhibition of TLR7/TLR9-mediated activation of aldrithiol-2-treated HIV1 MN-stimulated human PBMC assessed as CD86 expressing cells at 100 uM after 20 hrs by flow cytometry; assay type: cell-based; design: scale not given: the % may be the effect or the level left; procedure, shortened: as §1
# [4] = biological target: T1, Toll-like receptor (TLR7/TLR9) (Homo sapiens); test: Inhibition of TLR7/TLR9-mediated maturation of aldrithiol-2-treated HIV1 MN-stimulated human PBMC assessed as CD83 expressing cells at 100 uM after 20 hrs by flow cytometry; assay type: cell-based; design: scale not given: the % may be the effect or the level left; procedure, shortened: as §1
# [5] = biological target: T2, Toll-like receptor 7 (Homo sapiens) (UniProt Q9NYK1); test: Inhibition of TLR7-mediated upregulation of IRAK4 expression in aldrithiol-2-treated HIV1 Ada-stimulated human PBMC at 100 uM after 20 hrs by flow cytometry; procedure, shortened: as §1
# T2 sequence (whole entry): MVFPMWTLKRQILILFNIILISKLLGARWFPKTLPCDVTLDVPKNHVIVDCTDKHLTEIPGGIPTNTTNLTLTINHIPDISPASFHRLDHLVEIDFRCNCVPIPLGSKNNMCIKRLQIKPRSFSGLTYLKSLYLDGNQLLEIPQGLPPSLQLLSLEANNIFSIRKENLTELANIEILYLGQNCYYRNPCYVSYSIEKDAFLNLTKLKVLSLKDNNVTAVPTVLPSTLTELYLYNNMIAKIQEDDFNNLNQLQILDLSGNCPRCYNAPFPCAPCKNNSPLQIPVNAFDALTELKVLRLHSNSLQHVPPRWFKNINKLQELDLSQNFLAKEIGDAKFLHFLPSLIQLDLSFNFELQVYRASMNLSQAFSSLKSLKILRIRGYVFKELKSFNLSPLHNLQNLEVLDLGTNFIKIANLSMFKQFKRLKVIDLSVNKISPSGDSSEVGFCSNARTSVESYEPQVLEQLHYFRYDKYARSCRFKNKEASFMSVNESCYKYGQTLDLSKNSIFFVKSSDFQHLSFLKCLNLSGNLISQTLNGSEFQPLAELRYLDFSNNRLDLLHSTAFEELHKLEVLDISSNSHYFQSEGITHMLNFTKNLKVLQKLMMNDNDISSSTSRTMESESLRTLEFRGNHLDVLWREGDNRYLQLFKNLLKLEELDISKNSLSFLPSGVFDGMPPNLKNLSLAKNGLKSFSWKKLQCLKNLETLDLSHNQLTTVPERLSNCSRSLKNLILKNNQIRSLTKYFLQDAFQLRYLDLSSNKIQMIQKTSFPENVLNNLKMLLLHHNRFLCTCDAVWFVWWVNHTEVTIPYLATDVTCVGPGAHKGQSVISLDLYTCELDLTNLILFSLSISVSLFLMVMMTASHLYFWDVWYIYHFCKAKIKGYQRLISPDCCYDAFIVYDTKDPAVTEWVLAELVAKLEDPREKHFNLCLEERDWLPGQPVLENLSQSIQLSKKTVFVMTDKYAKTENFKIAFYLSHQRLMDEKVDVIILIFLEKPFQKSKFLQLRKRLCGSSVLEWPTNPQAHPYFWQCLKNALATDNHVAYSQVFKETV
# [6] = biological target: T2, Toll-like receptor 7 (Homo sapiens); test: Inhibition of TLR7-mediated upregulation of IRAK4 expression in aldrithiol-2-treated HIV1 MN-stimulated human PBMC at 100 uM after 20 hrs by flow cytometry; procedure, shortened: as §1
# [7] = biological target: T2, Toll-like receptor 7 (Homo sapiens); test: Inhibition of TLR7-mediated upregulation of IRF7 expression in aldrithiol-2-treated HIV1 Ada-stimulated human PBMC at 100 uM after 20 hrs by flow cytometry; procedure, shortened: as §1
# [8] = biological target: T2, Toll-like receptor 7 (Homo sapiens); test: Inhibition of TLR7-mediated upregulation of IRF7 expression in aldrithiol-2-treated HIV1 MN-stimulated human PBMC at 100 uM after 20 hrs by flow cytometry; procedure, shortened: as §1
# [9] = biological target: T1, Toll-like receptor (TLR7/TLR9) (Homo sapiens); test: Inhibition of TLR7/TLR9-mediated activation of aldrithiol-2-treated HIV1 Ada-stimulated human PBMC assessed as CD38-MFI level in activated CD8-positive cells at 5 uM after 20 hrs by flow cytometry; assay type: cell-based
# Procedure, shortened: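 PBMC preincubated 1 h with 5 μM chloroquine, then stimulated with AT-2 HIV-1 Ada for 20 h; CD38 surface expression on gated CD3+ CD8+ T cells by flow cytometry, expressed as CD38 MFI.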
# [10] = biological target: T1, Toll-like receptor (TLR7/TLR9) (Homo sapiens); test: Inhibition of TLR7/TLR9-mediated activation of exogenous rIFNalpha2A-stimulated human CD8-positive T cells assessed as […] at 5 uM after 20 hrs by flow cytometry; assay type: cell-based; details: T-cell
# Procedure, shortened: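 Bead-enriched CD8+ T cells (indirect negative isolation) preincubated 1 h with 5 μM chloroquine, then given 1,000 U/ml rIFN-α2a for 20 h; CD38 MFI on CD3+ CD8+ cells by flow cytometry; anti-IFN-αR 64G12 (10 μg/ml, 30 min pretreatment) used as comparator; n = 3 experiments.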
# [11] = biological target: T1, Toll-like receptor (TLR7/TLR9) (Homo sapiens); test: Inhibition of TLR7/TLR9-mediated upregulation of indoleamine 2,3-dioxygenase expression in aldrithiol-2-treated HIV1 Ada-stimulated human PBMC at 100 uM after 20 hrs by flow cytometry; procedure, shortened: as §1
# [12] = biological target: T1, Toll-like receptor (TLR7/TLR9) (Homo sapiens); test: Inhibition of TLR7/TLR9-mediated upregulation of indoleamine 2,3-dioxygenase expression in aldrithiol-2-treated HIV1 MN-stimulated human PBMC at 100 uM after 20 hrs by flow cytometry; procedure, shortened: as §1
# [13] = biological target: T1, Toll-like receptor (TLR7/TLR9) (Homo sapiens); test: Inhibition of TLR7/TLR9-mediated indoleamine 2,3-dioxygenase activation in aldrithiol-2-treated HIV1 Ada-stimulated human PBMC assessed as decrease in kynurenine to tryptophan level at 100 uM after 20 hrs by fluorometric assay; assay type: protein assay
# Procedure, shortened: (§2)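 PBMC (1 × 10^6/well) ± 100 μM chloroquine (1 h preincubation), stimulated 20 h with AT-2 HIV-1, 3M-011 or CpG A. Kynurenine in supernatant: 30% TCA, 50°C, 30 min, then Ehrlich's reagent, absorbance 490 nm. Tryptophan: 20% TCA, then TCA/formaldehyde/FeCl3 at 90°C for 2 h, fluorescence ex 360/em 460 nm. Duplicates, standard curves; reported as kynurenine/tryptophan ratio.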
# [14] = biological target: T1, Toll-like receptor (TLR7/TLR9) (Homo sapiens); test: Inhibition of TLR7/TLR9-mediated indoleamine 2,3-dioxygenase activation in aldrithiol-2-treated HIV1 MN-stimulated human PBMC assessed as decrease in kynurenine to tryptophan level at 100 uM after 20 hrs by fluorometric assay; assay type: protein assay; procedure, shortened: as §2
# [15] = biological target: T3, TLR7 and TLR8 (Homo sapiens) (UniProt Q9NYK1+Q9NR97); test: Inhibition of TLR7/TLR8-mediated indoleamine 2,3-dioxygenase activation in 3M-011-stimulated human PBMC assessed as decrease in kynurenine to tryptophan level at 100 uM after 20 hrs by ELISA; assay type: protein assay
# T3 sequence (Q9NR97 whole entry, looked up, one chain of several): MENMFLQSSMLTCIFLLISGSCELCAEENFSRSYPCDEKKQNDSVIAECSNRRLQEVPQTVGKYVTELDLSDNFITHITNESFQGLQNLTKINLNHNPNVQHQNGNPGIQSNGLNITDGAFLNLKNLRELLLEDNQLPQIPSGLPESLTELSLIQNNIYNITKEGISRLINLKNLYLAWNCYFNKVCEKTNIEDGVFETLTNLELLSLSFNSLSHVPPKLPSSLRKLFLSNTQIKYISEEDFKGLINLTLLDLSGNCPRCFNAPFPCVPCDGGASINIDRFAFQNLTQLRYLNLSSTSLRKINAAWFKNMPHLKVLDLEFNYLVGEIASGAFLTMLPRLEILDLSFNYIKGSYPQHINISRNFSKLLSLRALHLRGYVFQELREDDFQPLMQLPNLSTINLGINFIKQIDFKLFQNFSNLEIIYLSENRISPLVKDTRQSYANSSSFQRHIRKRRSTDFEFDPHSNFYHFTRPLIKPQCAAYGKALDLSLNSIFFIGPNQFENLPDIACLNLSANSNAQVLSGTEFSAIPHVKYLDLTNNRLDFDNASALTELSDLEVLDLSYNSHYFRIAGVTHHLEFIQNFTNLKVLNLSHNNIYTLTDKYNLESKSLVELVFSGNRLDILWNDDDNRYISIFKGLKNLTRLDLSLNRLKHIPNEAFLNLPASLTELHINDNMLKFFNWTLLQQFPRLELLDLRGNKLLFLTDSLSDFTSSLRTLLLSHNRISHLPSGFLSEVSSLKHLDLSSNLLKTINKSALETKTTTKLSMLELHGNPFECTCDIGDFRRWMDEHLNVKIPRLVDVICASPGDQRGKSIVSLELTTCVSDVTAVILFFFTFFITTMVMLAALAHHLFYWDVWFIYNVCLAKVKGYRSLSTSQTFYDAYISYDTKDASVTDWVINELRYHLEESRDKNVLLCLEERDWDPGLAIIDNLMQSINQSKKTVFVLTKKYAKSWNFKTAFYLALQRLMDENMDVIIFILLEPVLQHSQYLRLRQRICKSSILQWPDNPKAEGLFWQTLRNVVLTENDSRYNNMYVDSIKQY
# [16] = biological target: T4, Toll-like receptor 9 (Homo sapiens) (UniProt Q9NR96); test: Inhibition of TLR9-mediated indoleamine 2,3-dioxygenase activation in CpGA-stimulated human PBMC assessed as decrease in kynurenine to tryptophan level at 100 uM after 20 hrs by ELISA
# T4 sequence (whole entry): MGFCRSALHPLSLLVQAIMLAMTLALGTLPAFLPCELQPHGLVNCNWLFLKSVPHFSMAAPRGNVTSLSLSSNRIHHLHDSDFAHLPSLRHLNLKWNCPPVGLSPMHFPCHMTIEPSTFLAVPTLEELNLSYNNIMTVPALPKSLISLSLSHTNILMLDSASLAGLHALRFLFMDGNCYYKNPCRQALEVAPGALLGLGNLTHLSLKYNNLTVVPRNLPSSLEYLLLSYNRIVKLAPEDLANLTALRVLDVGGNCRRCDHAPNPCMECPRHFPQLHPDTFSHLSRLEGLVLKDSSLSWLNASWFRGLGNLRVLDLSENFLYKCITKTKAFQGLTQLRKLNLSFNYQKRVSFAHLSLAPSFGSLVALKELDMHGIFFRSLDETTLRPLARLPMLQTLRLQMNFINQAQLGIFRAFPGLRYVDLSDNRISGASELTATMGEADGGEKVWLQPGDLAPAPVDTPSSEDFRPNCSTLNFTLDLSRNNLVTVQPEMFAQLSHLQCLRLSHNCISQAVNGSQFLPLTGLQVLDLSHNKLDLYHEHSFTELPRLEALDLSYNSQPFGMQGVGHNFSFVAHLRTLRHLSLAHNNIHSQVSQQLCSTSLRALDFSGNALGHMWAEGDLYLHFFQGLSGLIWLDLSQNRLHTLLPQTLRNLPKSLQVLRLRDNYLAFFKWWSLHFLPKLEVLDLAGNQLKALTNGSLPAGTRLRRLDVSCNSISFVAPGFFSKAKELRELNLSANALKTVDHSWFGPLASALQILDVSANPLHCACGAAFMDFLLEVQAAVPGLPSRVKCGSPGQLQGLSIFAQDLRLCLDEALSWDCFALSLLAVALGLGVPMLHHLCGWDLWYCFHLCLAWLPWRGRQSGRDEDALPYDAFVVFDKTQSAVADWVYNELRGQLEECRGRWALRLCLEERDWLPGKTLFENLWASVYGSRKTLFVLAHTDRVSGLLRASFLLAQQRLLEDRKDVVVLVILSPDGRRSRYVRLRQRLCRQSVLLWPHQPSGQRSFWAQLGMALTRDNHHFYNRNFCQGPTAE
# [17] = biological target: T1, Toll-like receptor (TLR7/TLR9) (Homo sapiens); test: Inhibition of TLR7/TLR9-mediated upregulation of PDL1 expression in aldrithiol-2-treated HIV1 Ada-stimulated human PBMC at 100 uM after 20 hrs by flow cytometry
# Procedure, shortened: (§3)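 Human PBMC (1 × 10^6 cells/well) preincubated 1 h with 100 μM chloroquine or medium, then cultured 20 h at 37°C with AT-2 HIV-1 (500 ng/ml p24), 3M-011 (3.0 μM) or CpG A (4 μg/ml); PDL-1 on pDC read as MFI by flow cytometry.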
# [18] = biological target: T1, Toll-like receptor (TLR7/TLR9) (Homo sapiens); test: Inhibition of TLR7/TLR9-mediated upregulation of PDL1 expression in aldrithiol-2-treated HIV1 MN-stimulated human PBMC at 100 uM after 20 hrs by flow cytometry; procedure, shortened: as §3
# [19] = biological target: T3, TLR7 and TLR8 (Homo sapiens); test: Inhibition of TLR7/TLR8-mediated upregulation of PDL1 expression in 3M-011-stimulated human PBMC at 100 uM after 20 hrs by flow cytometry; procedure, shortened: as §3
# [20] = biological target: T4, Toll-like receptor 9 (Homo sapiens); test: Inhibition of TLR9-mediated upregulation of PDL1 expression in CpGA-stimulated human PBMC at 100 uM after 20 hrs by flow cytometry; procedure, shortened: as §3
# [21] = biological target: T4, Toll-like receptor 9 (Homo sapiens); test: Inhibition of TLR9-mediated IFN-alpha production in CpGA-stimulated human PBMC at 100 uM after 20 hrs by ELISA
# [22] = biological target: T3, TLR7 and TLR8 (Homo sapiens); test: Inhibition of TLR7/TLR8-mediated IFN-alpha production in 3M-011-stimulated human PBMC at 100 uM after 20 hrs by ELISA
# [23] = biological target: T2, Toll-like receptor 7 (Homo sapiens); test: Inhibition of TLR7-mediated IFN-alpha production in aldrithiol-2-treated HIV1 MN-stimulated human PBMC after 20 hrs by ELISA
# [24] = biological target: T2, Toll-like receptor 7 (Homo sapiens); test: Inhibition of TLR7-mediated IFN-alpha production in aldrithiol-2-treated HIV1 Ada-stimulated human PBMC after 20 hrs by ELISA
# [25] = biological target: T2, Toll-like receptor 7 (Homo sapiens); test: Inhibition of TLR7-mediated IFN-alpha production in aldrithiol-2-treated HIV1 MN-stimulated human PBMC at 100 uM after 20 hrs by ELISA
# [26] = biological target: T2, Toll-like receptor 7 (Homo sapiens); test: Inhibition of TLR7-mediated IFN-alpha production in aldrithiol-2-treated HIV1 Ada-stimulated human PBMC at 100 uM after 20 hrs by ELISA
compound,measurement,setting,value
CCN(CC)CCCC(C)Nc1ccnc2cc(Cl)ccc12 (stereo unspecified),Activity,[1],11.1%
same,Activity,[2],12.6%
same,Activity,[3],8.2%
same,Activity,[4],14.3%
same,inhibition,[5],Active
same,inhibition,[6],Active
same,inhibition,[7],Active
same,inhibition,[8],Active
same,inhibition,[9],23.4%
same,inhibition,[10],inactive
same,inhibition,[11],Active
same,inhibition,[12],Active
same,inhibition,[13],Active
same,inhibition,[14],Active
same,inhibition,[15],Active
same,inhibition,[16],Active
same,inhibition,[17],Active
same,inhibition,[18],Active
same,inhibition,[19],Active
same,inhibition,[20],Active
same,inhibition,[21],Active
same,inhibition,[22],Active
same,inhibition,[23],Dose-dependent effect
same,inhibition,[24],Dose-dependent effect
same,inhibition,[25],Active
same,inhibition,[26],Active
